From ChEMBL document CHEMBL4270487, “The Berkeleylactones, Antibiotic Macrolides from Fungal Coculture” (J Nat Prod, 2017)
≈ marks a conversion by molar mass, not a printed value. Calls of active or inactive are those of the source. No cut-off for these calls is given here.

Tests used:
[1] = test system: Ribosome; experiment: Induction of ribosome stalling assessed as induction of stalling of ribosome at ermBL ORF at 50 uM by extension inhibition assay
In short: (§1)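 Primer extension inhibition was run on an ermBL gene template following the published procedure. Erythromycin, josamycin and tylosin were included in the reaction as references at 50 μM. The test agent was present at 50 or 250 μM.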

[2] = In-vitro inhibition of protein translation using pY71-sfGFP in PUREexpress in vitro protein synthesis system assessed as reduction in cell-free GFP protein translation at 50 uM measured every 20 mins for 2 hrs; assay type: functional
In short: (§2)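 Cell-free transcription-translation reactions were programmed with the pY71-sfGFP plasmid. The antibiotic solution was dried at the bottom of the tube before the reaction components were added. Erythromycin, josamycin and tylosin served as references at a final 50 μM. Reactions were incubated at 37 °C, with GFP fluorescence (excitation 488 nm, emission 520 nm) read every 20 min for 2 h.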

[3] = test system: Nakaseomyces glabratus; experiment: Antibiotic activity against Candida glabrata by broth microdilution assay or Alamar blue dye based colorimetric assay; assay type: functional
[4] = target: Stromelysin-1 (Homo sapiens, UniProt P08254); experiment: Inhibition of MMP3 (unknown origin)
[5] = test system: Bacillus anthracis; experiment: Antibiotic activity against Bacillus anthracis by broth microdilution assay or Alamar blue dye based colorimetric assay; assay type: functional
In short: (§3)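 Minimum inhibitory concentration (MIC) by broth microdilution following CLSI standards, with Alamar Blue as the colorimetric reporter. Test compounds were made up as 50 mM stocks in DMSO and serially diluted 2-fold in the test wells. The top final well concentration was 500 μM (500, 250, 125, 64, 32, 16, 8, 4, 2, 1 μM, etc.).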

[6] = test system: Candida albicans; experiment: Antibiotic activity against Candida albicans by broth microdilution assay or Alamar blue dye based colorimetric assay; assay type: functional
[7] = test system: CCRF-CEM; experiment: Growth inhibition of human CCRF-CEM cells at 10 uM incubated for 48 hrs by SRB assay; assay type: functional; conditions: read-out: GI
[8] = test system: Bacillus subtilis; experiment: Antibiotic activity against Bacillus subtilis by broth microdilution assay or Alamar blue dye based colorimetric assay; assay type: functional
In short: (§4)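 Broth microdilution following CLSI standards, read colorimetrically with Alamar Blue. Test compounds were made as 50 mM stocks in DMSO, then serially diluted 2-fold in the test wells from a top final concentration of 500 μM (500, 250, 125, 64, 32 μM and lower). The MIC was taken from this dilution series.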

[9] = test system: Staphylococcus aureus; experiment: Antibiotic activity against Staphylococcus aureus 13709 by broth microdilution assay or Alamar blue dye based colorimetric assay; assay type: functional; in short: as §4
[10] = test system: Streptococcus pyogenes; experiment: Antibiotic activity against Streptococcus pyogenes by broth microdilution assay or Alamar blue dye based colorimetric assay; assay type: functional; in short: as §4
[11] = test system: Staphylococcus aureus; experiment: Antibiotic activity against methicillin-resistant Staphylococcus aureus isolate CAIRD148 by broth microdilution assay or Alamar blue dye based colorimetric assay; assay type: functional; in short: as §3
[12] = test system: Staphylococcus aureus; experiment: Antibiotic activity against methicillin-resistant Staphylococcus aureus isolate CAIRD116 by broth microdilution assay or Alamar blue dye based colorimetric assay; assay type: functional; in short: as §3
[13] = test system: Staphylococcus aureus; experiment: Antibiotic activity against methicillin-resistant Staphylococcus aureus isolate CAIRD142 by broth microdilution assay or Alamar blue dye based colorimetric assay; assay type: functional; in short: as §3
[14] = test system: Staphylococcus aureus; experiment: Antibiotic activity against methicillin-resistant Staphylococcus aureus isolate NE277 by broth microdilution assay or Alamar blue dye based colorimetric assay; assay type: functional; in short: as §3
[15] = In-vitro inhibition of protein translation using pY71-sfGFP in PUREexpress in vitro protein synthesis system assessed as reduction in cell-free GFP protein translation at 250 uM measured every 20 mins for 2 hrs; assay type: functional; in short: as §2
[16] = test system: RPMI-8226; experiment: Cytotoxicity human RPMI8226 cells assessed as cell lethality at 10 uM incubated for 48 hrs by SRB assay; assay type: functional
In short: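 Single-dose (10 μM) screen run by the NCI Developmental Therapeutics Program across its 60 cell-line panel. Read as percent growth inhibition.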

[17] = test system: K562; experiment: Growth inhibition of human K562 cells at 10 uM incubated for 48 hrs by SRB assay; assay type: functional; conditions: K562, 48 h, read-out: GI
[18] = test system: Ribosome; experiment: Induction of ribosome stalling (unknown origin) assessed as induction of stalling of ribosome at ermBL ORF at 250 uM by extension inhibition assay; in short: as §1
[19] = test system: RPMI-8226; experiment: Growth inhibition of human RPMI8226 cells at 10 uM incubated for 48 hrs by SRB assay; assay type: functional; conditions: RPMI-8226, 48 h, read-out: GI

Chain of Stromelysin-1 (P08254 whole entry): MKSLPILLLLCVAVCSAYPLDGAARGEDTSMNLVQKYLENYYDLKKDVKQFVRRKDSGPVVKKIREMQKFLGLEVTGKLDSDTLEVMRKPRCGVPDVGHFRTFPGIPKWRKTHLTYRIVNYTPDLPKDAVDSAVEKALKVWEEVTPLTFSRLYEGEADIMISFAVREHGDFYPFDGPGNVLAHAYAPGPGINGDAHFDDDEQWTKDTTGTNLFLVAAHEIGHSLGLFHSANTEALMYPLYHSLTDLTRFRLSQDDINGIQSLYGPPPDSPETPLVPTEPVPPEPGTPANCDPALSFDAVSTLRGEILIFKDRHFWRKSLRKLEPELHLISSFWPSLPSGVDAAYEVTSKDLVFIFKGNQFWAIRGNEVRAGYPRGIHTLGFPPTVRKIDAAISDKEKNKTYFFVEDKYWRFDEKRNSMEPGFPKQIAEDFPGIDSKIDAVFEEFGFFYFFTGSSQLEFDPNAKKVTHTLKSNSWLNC

SMILES | Activity [1] | translation inhibition (active/not active) [2] | MIC [3] | MIC [5] | MIC [6] | MIC [8] | MIC [9] | MIC [10] | MIC [11] | MIC [12] | MIC [13] | other results
CC[C@H]1OC(=O)C[C@@H](O)[C@H](C)[C@@H](O[C@@H]2O[C@H](C)[C@@H](O[C@H]3C[C@@](C)(O)[C@@H](O)[C@H](C)O3)[C@H](N(C)C)[C@H]2O)[C@@H](CC=O)C[C@@H](C)C(=O)/C=C/C(C)=C/[C@@H]1CO[C@@H]1O[C@H](C)[C@@H](O)[C@@H](OC)[C@H]1OC | Active | Active | – | – | – | – | – | – | – | – | – | –
C[C@H]1OC(=O)/C=C/[C@@H](O)[C@@H](O)CCCCCCCC[C@@H]1O | – | – | > 1000 µM | 250 µM (≈ 75.1 µg/mL) | > 1000 µM | > 1000 µM | 64 µM (≈ 19.2 µg/mL) | 500 µM (≈ 150 µg/mL) | – | – | – | IC50 [4]: 150 µM; inhibition of growth at 10 µM [7]: 38%
CC[C@H]1OC(=O)[C@H](C)[C@@H](O[C@H]2C[C@@](C)(OC)[C@@H](O)[C@H](C)O2)[C@H](C)[C@@H](O[C@@H]2O[C@H](C)C[C@H](N(C)C)[C@H]2O)[C@](C)(O)C[C@@H](C)C(=O)[C@H](C)[C@@H](O)[C@]1(C)O [ERYTHROMYCIN] | Active | Active | – | – | – | – | – | – | > 32 µg/mL | > 32 µg/mL | > 32 µg/mL | –
C[C@H]1COc2c(N3CCN(C)CC3)c(F)cc3c(=O)c(C(=O)O)cn1c23.C[C@H]1COc2c(N3CCN(C)CC3)c(F)cc3c(=O)c(C(=O)O)cn1c23.O [LEVOFLOXACIN] | – | – | – | – | – | – | – | – | > 16 µg/mL | > 16 µg/mL | 0.25 µg/mL | –
C[C@@H]1CCCCCCCCC[C@H](OC(=O)CCC(=O)O)C(=O)C[C@@H](SC[C@@H](O)C(=O)O)C(=O)O1 | – | – | 64 µM (≈ 32.3 µg/mL) | 16 µM (≈ 8.07 µg/mL) | > 250 µM | 64 µM (≈ 32.3 µg/mL) | 8 µM (≈ 4.04 µg/mL) | 250 µM (≈ 126 µg/mL) | 16 µM | 32 µM | 32 µM | MIC [14]: 16 µM (≈ 8.07 µg/mL)
CCC[C@@H]1C[C@@H](C(=O)N[C@@H]([C@H]2O[C@H](SC)[C@H](O)[C@@H](O)[C@H]2O)[C@H](C)Cl)N(C)C1 [CLINDAMYCIN] | – | – | – | – | – | – | – | – | > 16 µg/mL | > 16 µg/mL | > 16 µg/mL | –
C[C@H]1c2cccc(O)c2C(=O)C2=C(O)[C@]3(O)C(=O)C(C(N)=O)=C(O)[C@@H](N(C)C)[C@@H]3[C@@H](O)[C@@H]21.O [DOXYCYCLINE] | – | – | – | – | – | – | – | – | 0.25 µg/mL | 8 µg/mL | 16 µg/mL | –
C[C@@H]1CCCCCCCCC[C@H](O)C(=O)C[C@@H](SC[C@@H](O)C(=O)O)C(=O)O1 | inactive | inactive | 16 µM (≈ 6.47 µg/mL) | 8 µM (≈ 3.24 µg/mL) | 64 µM (≈ 25.9 µg/mL) | 32 µM (≈ 12.9 µg/mL) | 2 µM (≈ 0.809 µg/mL) | 8 µM (≈ 3.24 µg/mL) | 2 µM | 2 µM | 4 µM | inhibition [15]: inactive; IC50 [4]: 100 µM; Activity [16]: 2.4%; MIC [14]: 2 µM (≈ 0.809 µg/mL); inhibition of growth at 10 µM [17]: 85%; Activity [18]: inactive
C[C@H]1OC(=O)/C=C/C(=O)[C@@H](OC(=O)CCC(=O)O)CCCCCCCC[C@@H]1O | – | – | 64 µM (≈ 25.5 µg/mL) | 16 µM (≈ 6.38 µg/mL) | 125 µM (≈ 49.8 µg/mL) | 64 µM (≈ 25.5 µg/mL) | 16 µM (≈ 6.38 µg/mL) | 64 µM (≈ 25.5 µg/mL) | – | – | – | inhibition of growth at 10 µM [7]: 48%; inhibition of growth at 10 µM [17]: 46%
C[C@@H]1CCCCCCCCC[C@H](OC(=O)CCC(=O)O)C(=O)/C=C/C(=O)O1 | – | – | 125 µM (≈ 47.8 µg/mL) | 16 µM (≈ 6.12 µg/mL) | 250 µM (≈ 95.6 µg/mL) | 32 µM (≈ 12.2 µg/mL) | 8 µM (≈ 3.06 µg/mL) | 125 µM (≈ 47.8 µg/mL) | 16 µM | 16 µM | 16 µM | IC50 [4]: 50 µM; inhibition of growth at 10 µM [19]: 48%; MIC [14]: 16 µM (≈ 6.12 µg/mL)
Cc1nnc(SCC2=C(C(=O)O)N3C(=O)[C@@H](NC(=O)Cn4cnnn4)[C@H]3SC2)s1 [CEFAZOLIN] | – | – | – | – | – | – | – | – | 256 µg/mL | 256 µg/mL | 256 µg/mL | –
C[C@@H]1CC(O)CCCCCCC[C@H](OC(=O)CCC(=O)O)C(=O)/C=C/C(=O)O1 (some centres not stated) | – | – | > 1000 µM | 64 µM (≈ 25.5 µg/mL) | > 1000 µM | 250 µM (≈ 99.6 µg/mL) | 32 µM (≈ 12.8 µg/mL) | 125 µM (≈ 49.8 µg/mL) | – | – | – | –
CO[C@@H]1[C@@H](O[C@@H]2O[C@H](C)[C@@H](O[C@H]3C[C@@](C)(O)[C@@H](OC(=O)CC(C)C)[C@H](C)O3)[C@H](N(C)C)[C@H]2O)[C@@H](CC=O)C[C@@H](C)[C@@H](O)/C=C/C=C/C[C@@H](C)OC(=O)C[C@H]1OC(C)=O | Active | Active | – | – | – | – | – | – | – | – | – | –
